Bioassay records as filed in PubChem.
FLuc inhib CS: firefly luciferase enzyme inhibitors, primary screen, artefact control for luciferase-based inhibitor screens, biochemical, luminescence, ATPLite. inhibition, % at 10 µM. 10 min. 200,000 tested, 1.5% active. AID 1006, 2008. Luciferin 4-monooxygenase (Photinus pyralis), P08659;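 active = inhibition above about 50% when tested at 10 µM, limit read from the data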
Target sequence (P08659 whole entry, looked up): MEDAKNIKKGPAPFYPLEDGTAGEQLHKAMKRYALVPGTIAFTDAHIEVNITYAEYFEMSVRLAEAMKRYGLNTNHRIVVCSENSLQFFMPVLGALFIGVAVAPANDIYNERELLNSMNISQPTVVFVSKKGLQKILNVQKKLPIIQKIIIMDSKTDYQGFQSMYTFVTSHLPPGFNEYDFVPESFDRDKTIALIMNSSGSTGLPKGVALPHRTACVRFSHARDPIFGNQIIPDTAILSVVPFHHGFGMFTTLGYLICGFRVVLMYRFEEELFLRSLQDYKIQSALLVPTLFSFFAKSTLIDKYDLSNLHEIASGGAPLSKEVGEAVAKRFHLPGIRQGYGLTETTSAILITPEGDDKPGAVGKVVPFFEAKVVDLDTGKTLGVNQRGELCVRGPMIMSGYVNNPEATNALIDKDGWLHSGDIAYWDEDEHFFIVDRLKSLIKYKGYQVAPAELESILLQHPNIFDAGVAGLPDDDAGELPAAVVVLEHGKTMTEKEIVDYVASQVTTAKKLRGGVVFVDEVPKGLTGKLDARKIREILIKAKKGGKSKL
TRAIL sens C8: viability loss with TRAIL in NB7+C8 cells, primary screen, TRAIL sensitizer project, cell-based, ATPlite luminescence; inhibition (viability loss, TRAIL sensitization), % at 10 µM; 360,000 tested, 1% active;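 active = compounds causing at least 50% loss of cell viability in the single-dose screen, relative to plate controls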
PPC-1+TRAIL kill: compounds killing PPC-1 cancer cells with TRAIL present, primary screen, TRAIL potentiator project, ATPLite luminescence, uHTS | PPC-1 cells + TRAIL, ATPLite viability luminescence | cell killing (% activity), % at 4 µM or 5 µM | 220,000 tested, 0.41% active;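 active = cell killing above 50% in the first pass at 4 µM, then a duplicate retest at 5 µM averaging 50% or more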;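 also: plate controls were cells with TRAIL plus DMSO for no effect and medium-only wells lacking cells for full effect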
FLuc act counter: FLuc activators, initial screening, artefact control for FLuc-dependent activation tests, biochemical, ATPlite luminescence. Luciferin 4-monooxygenase (Photinus pyralis), P08659. AID 1027, 2008. 200,000 tested, under 10 active. activation factor at 10 µM. ATPlite luciferase biochemical, 10 min; 0 = ATP-free wells, 1 = DMSO control;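 active = luciferase activation factor, scaled between plate controls, of at least 2 with compound at 10 µM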
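Material: Luciferase/luciferin reagent mix | Doses: Test compounds dosed from 2 mM stocks in 100% DMSO | Timing: 10 min incubation after luciferase reagent addition, room temperature | Measured by: Luminescence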
Starred values were filed as active, the others as inactive; . = not tested or not shown. This is a sample that favours compounds with a hit; in the whole collection about 1.5% have one here.

SMILES | FLuc inhib CS | TRAIL sens C8 | PPC-1+TRAIL kill | FLuc act counter
CN1/C(=C\C(=O)c2cccnc2)Sc2ccccc21 | 55* | 19 | 16 | 0.5
CCN(CC)c1ccc(N=C2C=CC(=O)C=C2NC(C)=O)cc1 | . | 16 | . | .
COc1ccccc1CCN1CCCC(CN(C)C(=O)CCC(N)=O)C1 (stereo unspecified) | . | -10 | . | .
Cc1ccc(NC(=O)c2cc3ccccc3o2)nc1 | . | 59* | . | .
C#CC(=O)N(c1cccc(OC)c1)C(C(=O)NC1CCCC1)c1cccs1 (stereo unspecified) | -1 | 96* | 94* | 1
Cc1cc(/C=C2\SC(=O)N(C)C2=O)c(C)n1-c1ccc(O)cc1 | . | 27 | . | .
CC1CCCCC1NC(=O)/C=C/c1nc2ccccc2s1 (stereo unspecified) | 20 | 6 | 14 | 0.8
CCCCNC(=O)c1ccc(NC(=O)CC2SC(N3CCCC3)=NC2=O)cc1 (stereo unspecified) | . | -4 | . | .
c1cn2c(Nc3ccc4c(c3)OCCO4)c(-c3ccc(N4CCOCC4)cc3)nc2cn1 | . | 22 | 14 | .
Cc1ccc(-c2nn3c(C)nnc3s2)cc1NC(=O)c1ccc(-c2cccc(Cl)c2)o1 | -4 | 7 | 27 | 1
CCOC(=O)c1c2c(n(-c3ccc(OC)cc3)c1C)C(=O)C(=O)c1ccccc1-2 | . | 95* | . | .
COc1cc(/C=N/NC(=O)c2cc(-c3cccc(OC(C)C)c3)nc3ccccc23)ccc1O | . | 53* | . | .
Cc1ccc(-c2nc(N3CCN(C)CC3)c3ccccc3n2)cc1 | . | 16 | . | .
COc1ccc(-c2cn3cccnc3n2)cc1NS(=O)(=O)c1ccccc1 | 10 | -10 | 18 | 0.9
Cc1ccc(-n2ncc3c(SCC(N)=O)ncnc32)cc1C | . | -5 | . | .
Cc1nc2nc(-c3ccc(Cl)cc3)[nH]n2c(=O)c1C | 66* | . | 40 | 0.3
O=C(N/N=C\c1ccc(CNS(=O)(=O)c2ccc(Cl)cc2)o1)C(=O)Nc1ccc(Oc2ccccc2)cc1 | -7 | 54* | 1 | 1.1
O=C(OCn1ncc(Br)c(Br)c1=O)c1ccc(F)cc1 | -3 | 95* | 29 | 1
O=C1NC[C@@H](c2ccccc2)OC(=O)[C@@H](Cc2ccc(F)cc2)C/C=C\C[C@@H]1CC(=O)N(CCO)Cc1ccccc1 | . | 1 | . | .
Cc1cc(=O)[nH]c(S/C=C/c2ccccc2)n1 | 77* | 36 | 35 | 0.2
Cc1cc(C)n(-c2nnc(NC34CC5CC(CC(C5)C3)C4)nn2)n1 | 66* | 34 | 6 | 0.3
CC(C)c1cccc(C(C)C)c1NC(=O)CCN1C(=O)NC2(CCCC2)C1=O | . | -3 | . | .
CCOC(=O)CSc1ccc(-c2nc3cc(C)c(C)cc3[nH]2)cn1 | 64* | 47 | 37 | 0.4
CC1=C/C(=C\c2ccc3c(c2)OCO3)C(=O)S1 | 51* | -13 | 9 | 0.5
COc1ccc(C(=O)O/N=C(\N)c2ccc(Br)cc2)cc1 | . | 70* | . | .
SMILES | FLuc inhib CS | TRAIL sens C8 | PPC-1+TRAIL kill | FLuc act counter
Cc1nc(Nc2ccccc2)sc1-c1ccccc1 | 85* | 66* | 33 | 0.2
COc1cc(C(=S)N2CCOCC2)cc(OC)c1OS(=O)(=O)c1ccc(C)cc1 | . | 3 | . | .
CN(Cc1ccccc1Cl)C(=O)C1CCC(=O)N(C2CCCCCC2)C1 (stereo unspecified) | . | 21 | . | .
O=C(c1cc(-c2ccco2)on1)N1CCOCC1 | -4 | -7 | 18 | 1
Cc1ccc(Sc2ccc(/C=C3/C(=O)NN(c4ccccc4)C3=O)o2)cc1 | . | 0 | 1 | .
Cc1ccc(CNC(=O)C2(C)CCN2C(=O)Cc2ccc(C(C)(C)C)cc2)cc1 (stereo unspecified) | . | 6 | . | .
COc1ccc(/C(N)=N/OC(=O)c2c(-c3ccccc3Cl)noc2C)cc1OC | . | 93* | . | .
COc1ccc(Cl)cc1S(=O)(=O)NC(C)C(=O)NCCN1CCOCC1 (stereo unspecified) | . | -7 | . | .
Oc1ccc(/C=N/NC(=S)N/N=C/c2ccc(O)cc2)cc1 | 96* | 5 | 23 | 0
Cc1ccccc1N1C(N)=NC(N)=NC1(C)C | -1 | . | 15 | 1
CN1CCN(c2nc(-c3ccc(C(C)(C)C)cc3)nc3ccccc23)CC1 | . | 71* | . | .
O=C(O/N=C(/c1ccccc1)c1ccncc1)c1ccc(F)cc1 | -2 | -1 | 17 | 1
COC(=O)c1ccccc1NC(=O)c1cc(C2CC2)on1 | 0 | 13 | 13 | 1
CCN(CC)c1ccc(NC(=O)Nc2ccc(C(C)=O)cc2)cc1 | -2 | 5 | -4 | 1
COc1cccc(NC(=O)Nc2cc(C(=O)O)ccc2N2CC3CC(C2)c2cccc(=O)n2C3)c1 (stereo unspecified) | . | -19 | . | .
COc1ccc2c(c1)CC/C2=N\OC(=O)c1ccccc1C | 75* | 40 | 10 | 0.3
Cc1cc(/C=N/n2c(COc3ccccc3)nc3ccccc3c2=O)c(O)c([N+](=O)[O-])c1 | 23 | 51* | 5 | 0.8
CCOc1ccc(CCNC(=O)COC(=O)c2nccnc2N)cc1OCC | . | 2 | . | .
N/C(=N\OC(=O)c1ccc2c(c1)OCO2)c1ccc([N+](=O)[O-])cc1 | 15 | 15 | 20 | 0.9
CN1CCN(c2ccccc2NC(=O)c2ccc([N+](=O)[O-])o2)CC1 | . | 60* | . | .
COc1ccccc1N1CCN(Cc2ccc(O)c3ncccc23)CC1 | -4 | 65* | 31 | 1
COc1ccc(CC2C(=O)NC(C)C(=O)N(C)C3Cc4ccc(cc4)Oc4cc(ccc4O)CC(C(=O)NC(C)C(=O)NC(C)C(=O)N2C)N(C)C3=O)cc1 (stereo unspecified) | . | 66* | . | .
O=C(O)c1cc(N/N=C/c2ccc3c(c2)OCCO3)ccc1Cl | 56* | -13 | 6 | 0.4
O=C(NCCOc1ccccc1)c1ccc2c(c1)OCO2 | 51* | 24 | 27 | 0.5
Cc1ccc(NC(=O)c2ccc3c(c2)OCCO3)cc1C | . | 76* | . | .
SMILES | FLuc inhib CS | TRAIL sens C8 | PPC-1+TRAIL kill | FLuc act counter
COc1ccc2c(=O)cc(-c3ccccc3)n(C)c2c1 | 3 | 55* | 4 | 1
Cc1ccc(NC(=O)c2ccc3c(c2)OCCO3)nc1 | . | 74* | . | .
C[C@@H](NC(=O)c1ncn2c1c(=O)[nH]c1ccc(Br)cc12)c1ccccc1 | . | 69* | . | .
CCCn1c(/C=C/c2ccccc2)nc2ccccc21 | 72* | 53* | 37 | 0.3
COc1ccc(-c2c(C#N)c(N)nc3c2c(=O)n(C)c(=O)n3C)cc1 | -8 | -2 | 11 | 1.1
Cc1cc(NC(=O)COC(=O)CCNS(=O)(=O)c2cccc(C(F)(F)F)c2)no1 | -7 | 3 | 6 | 1.1
Cc1cccnc1NC(=O)c1sc2ccccc2c1Cl | . | 54* | . | .
Cc1cccc(-n2ncc3c(N4CCC(C)CC4)ncnc32)c1 | 44 | 50* | 22 | 0.6
CCOC(=O)c1[nH]c(C)c(C(=O)OCc2ccccc2F)c1C | . | 22 | . | .
O=C(Nc1ccc(O)cc1)c1ccc(NC(=O)c2cccs2)cc1 | . | 66* | . | .
COc1ccc2c(c1)C1OCCC1C(c1ccco1)N2 (stereo unspecified) | . | 83* | . | .
O=C(NCCN1C(=O)S/C(=C\c2ccc(Cl)c([N+](=O)[O-])c2)C1=O)C1=COCCO1 | . | 55* | . | .
CCC(C)[C@H](NC(=O)C1CC(=O)N(c2ccc(OC)cc2)C1)C(=O)NC1CCCC1 (stereo partly specified) | . | -6 | . | .
c1ccc(CNc2nc(-c3ccccc3)nc3ccccc23)cc1 | . | -2 | . | .
